Laboratory results from ChEMBL document CHEMBL1156130, “(1-(4-(Naphthalen-2-yl)pyrimidin-2-yl)piperidin-4-yl)methanamine: a wingless beta-catenin agonist that increases bone formation rate” (J Med Chem, 2009).
Converted amounts (≈) assume the structure as drawn. The source made the active and inactive calls. No cut-off for these calls is given here.

Legend:
[1] = target: Glycogen synthase kinase-3 beta (Homo sapiens, UniProt P49841); assay: Inhibition of GSK3-beta
[2] = Solubility at pH 7.4; type: physicochemical; details: buffer
[3] = Volume of distribution at steady state in ovariectomized rat at 2 mg/kg, iv; type: ADME, organism-based; parameters: dose 2 mg/kg, route intravenous; details: female, in vivo, read-out: Vdss
How it was run: (§1)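 Ovariectomized rats received a single intravenous dose of 2.0 mg/kg in DMSO vehicle. Plasma drug concentration-time curves gave the PK parameters.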

[4] = AUC (0 to infinity) in ovariectomized rat at 2 mg/kg, iv; type: ADME, organism-based; parameters: time infinity, dose 2 mg/kg, route intravenous; details: female, plasma
How it was run: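 Single intravenous dose in ovariectomized rats, vehicle DMSO. Plasma drug concentration followed over time; AUC0-∞ taken from the plasma concentration-time curve.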

[5] = Half life in ovariectomized rat plasma at 2 mg/kg, iv; type: ADME, organism-based; parameters: dose 2 mg/kg, route intravenous; details: female; how it was run: as §1
[6] = organism: Mus musculus; assay: Increase in trabecular bone formation rate in Dkk1 knockout mouse measured after 7 days; type: functional, organism-based; details: Trabecula
[7] = organism: Mus musculus; assay: Increase in trabecular bone formation rate in wild type mouse measured after 7 days; type: functional, organism-based; details: Trabecula
[8] = Plasma clearance in ovariectomized rat at 2 mg/kg, iv; type: ADME, organism-based; parameters: dose 2 mg/kg, route intravenous; details: female; how it was run: as §1
[9] = AUC (0 to infinity) in ovariectomized rat at 10 mg/kg, po; type: ADME, organism-based; parameters: time infinity, dose 10 mg/kg, route oral; details: female, plasma
How it was run: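 Single oral dose in ovariectomized rats, vehicle 2% MC/0.5% Tween-80. Plasma drug concentration followed over time; AUC0-∞ taken from the plasma concentration-time curve.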

[10] = Half life in ovariectomized rat plasma at 10 mg/kg, po; type: ADME, organism-based; parameters: dose 10 mg/kg, route oral; details: female
How it was run: (§2)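 Single oral dose given to ovariectomized rats at 10 mg/kg in 2% MC/0.5% T80 vehicle. Plasma drug concentration was followed over time, and PK parameters were derived from the concentration-time curve.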

[11] = Cmax in ovariectomized rat at 10 mg/kg, po; type: ADME, organism-based; parameters: dose 10 mg/kg, route oral; details: female, in vivo; how it was run: as §2
[12] = Membrane permeability by PAMPA; type: ADME; details: read-out: permeability
[13] = Oral bioavailability in ovariectomized rat at 10 mg/kg; type: ADME, organism-based; details: female, in vivo; how it was run: as §2
[14] = Tmax in ovariectomized rat at 10 mg/kg, po; type: ADME, organism-based; parameters: dose 10 mg/kg, route oral; details: female, in vivo; how it was run: as §2
[15] = Metabolic stability in rat liver microsomes assessed as half life at 1 uM; type: ADME, Microsome
[16] = tested on: Rattus norvegicus; assay: Increase in trabecular bone formation rate in once daily po dosed ovariectomized rat measured after 28 days; type: functional, organism-based; details: Trabecula
How it was run: (§3)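 Ovariectomized rats dosed orally once daily for 28 days at four dose levels; vehicle 0.5% methylcellulose/2% Tween-80. Trabecular bone formation rate in the tibia determined at end of in-life phase. Positive control hPTH given sc.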

[17] = tested on: Rattus norvegicus; assay: Increase in trabecular bone formation rate in ovariectomized rat measured at 0.3 mg/kg, po once daily after 28 days; type: functional, organism-based; parameters: dose 0.3 mg/kg; details: Trabecula; how it was run: as §3

Chain of Glycogen synthase kinase-3 beta (P49841 whole entry): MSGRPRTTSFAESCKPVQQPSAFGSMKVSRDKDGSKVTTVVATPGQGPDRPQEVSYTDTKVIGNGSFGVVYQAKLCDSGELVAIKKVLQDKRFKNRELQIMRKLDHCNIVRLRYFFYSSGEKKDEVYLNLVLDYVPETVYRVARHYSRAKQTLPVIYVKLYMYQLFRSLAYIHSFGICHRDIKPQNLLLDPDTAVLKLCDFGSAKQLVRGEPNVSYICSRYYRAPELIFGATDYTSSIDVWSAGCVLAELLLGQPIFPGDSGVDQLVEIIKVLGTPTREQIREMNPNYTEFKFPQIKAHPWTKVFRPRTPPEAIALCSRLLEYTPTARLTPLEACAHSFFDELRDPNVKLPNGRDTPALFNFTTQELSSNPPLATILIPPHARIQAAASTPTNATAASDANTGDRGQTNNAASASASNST

## NS(=O)(=O)c1ccc(Nc2nccc(-c3ccc4ccccc4c3)n2)cc1
[1]
  IC50: 0.31 µM
[2]
  solubility: < 0.1 µg/mL

## CC(=O)NCC1CCN(c2nccc(-c3ccc4ccccc4c3)n2)CC1
[1]
  IC50: > 10 µM
[2]
  solubility: 1 µg/mL (≈ 2.77 µM)

## NCC1CCN(c2nccc(-c3ccc4ccccc4c3)n2)CC1
[3]
  Vd: 22 L/kg
[1]
  IC50: > 100 µM
[4]
  AUC(0-inf): 1030 ng·h/mL
[5]
  half-life: 8.2 h
[6]
  Activity: inactive
[7]
  Activity: Active
[8]
  clearance: 32 mL/min/kg
[9]
  AUC(0-inf): 3990 ng·h/mL
[10]
  half-life: 5.6 h
[11]
  Cmax: 277 ng/mL
[12]
  Papp: 5.9 ×10⁻⁶ cm/s
[13]
  bioavailability: 78%
[14]
  Tmax: 4.7 h
[15]
  half-life at 1 µM: > 0.5 h
[2]
  solubility: 65 µg/mL (≈ 204 µM)
[16]
  Activity: Dose-dependent effect
[17]
  Activity: Active

## Cc1ccc(-c2ccnc(N(C)c3ccc(S(N)(=O)=O)cc3)n2)s1
[1]
  IC50: 65 µM
[2]
  solubility: 15 µg/mL (≈ 41.6 µM)

## NC1CCN(c2nccc(-c3ccc4ccccc4c3)n2)CC1
[1]
  IC50: > 50 µM
[2]
  solubility: > 100 µg/mL

## Cc1ccc(-c2ccnc(Nc3ccc(S(N)(=O)=O)cc3)n2)s1
[1]
  IC50: 0.2 µM
[2]
  solubility: 8 µg/mL (≈ 23.1 µM)
